The values that follow come from ChEMBL document CHEMBL1125175, “Synthesis and DNA-binding properties of polyamine analogues” (J Med Chem, 1991).

The subject of assay [1] is HeLa. Nature of the assay: Ability to cause aggregation of purified HeLa cell DNA. It counts as functional. Conditions: Homo sapiens. In short, it runs like this:
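HeLa DNA labelled via 3-day culture with 4 μCi [³H]thymidine, then phenol/chloroform extracted. 1.5 μg DNA (~20000 cpm) plus analogue at various concentrations in buffer of 25 mM Tris, 4.5 mM KCl, 3 mM MgCl₂, pH 7.6. Incubated 10 min at 37 °C, then centrifuged 2.5 min and supernatant counted.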

In assay [2] the test system is HeLa. Nature of the assay: Ability to inhibit 50% growth of HeLa cells. Particulars: Homo sapiens. It counts as functional, cell-based. In short, it runs like this: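 HeLa cells grown 2 days, then counted to set the baseline. Analogues added in complete medium for a further 2 days, then cells counted. Growth increase compared with untreated controls. IC50 is the concentration giving a 50% decrease in growth relative to controls.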

Assay [3] relates to Calf thymus DNA. Nature of the assay: Ability to displace ethidium bromide from calf thymus DNA. Format: nucleic-acid assay, Bos taurus. In short, it runs like this:
(§1)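 Fluorescence displacement. Ethidium bromide 1.6 μM final in 2 mM HEPES, 10 μM EDTA, 9.4 mM NaCl, pH 7.0, then DNA added at 2 μM final (DNA phosphate): calf thymus DNA, poly(dA-dT)·poly(dA-dT) or poly(dG-dC)·poly(dG-dC). Excitation 546 nm, emission 598 nm. Analogue titrated in aliquots. IC50 is the concentration halving ethidium–DNA fluorescence. Trial-to-trial variability generally <5%.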

Assay [4] relates to Nucleic Acid. Nature of the assay: Ability to displace ethidium bromide from double stranded synthetic Poly (dA-dT). Format: nucleic-acid assay. In short, it runs like this: as §1
Assay [5] deals with Nucleic Acid. Nature of the assay: Ability to displace ethidium bromide from double stranded synthetic poly (dG-dC). It counts as nucleic-acid assay. In short, it runs like this:
as §1

For `c1ccc(CNCCNCCCCCCNCCNCc2ccccc2)cc1`, the IC50 was determined as 2400 µM in assay [1], 75 µM in assay [2] and 800 µM in assay [3].
As for `c1ccc(CNCCCNCCCCCCNCCCNCc2ccccc2)cc1`, the IC50 in assay [1] amounted to 85 µM; in assay [2] it was 60 µM; in assay [4], 10 µM; in assay [3], 5.5 µM; in assay [5], 25 µM.
With `CCCNCCCNCCCCCCCCNCCCNCCC`, the IC50 is 220 µM in assay [1]; above 500 µM in assay [2]; 3.8 µM in assay [4]; 17 µM in assay [3]; 25 µM in assay [5].
As for `NCCCNCCCCCCCCCNCCCN`, the IC50 is 30 µM in assay [2], 4.5 µM in assay [4], 12 µM in assay [3] and 16 µM in assay [5].
For the compound `CCCNCCCNCCCCCCCNCCCNCCC`, the IC50 is 250 µM in assay [1]; 300 µM in assay [2]; 3.8 µM in assay [4]; 10 µM in assay [3]; 20.5 µM in assay [5].
The matching figures for `NCCCCN` [PUTRESCINE]: 12000 µM, 8000 µM, 5100 µM, 4500 µM and 5200 µM.
As to `c1ccc(CNCCCNCCCCCCCNCCCNCc2ccccc2)cc1`, the IC50 was 150 µM in assay [1]; 5 µM in assay [2]; 4.6 µM in assay [4]; 6 µM in assay [3]; 31 µM in assay [5].
As to `NCC(O)CNCCCCCCCCNCC(O)CN` (configuration not stated), the IC50 in assay [1] is 200 µM; in assay [4] it was 4.3 µM; in assay [3] it was 5.2 µM; in assay [5], 27 µM.
For `c1ccc(CNCCNCCCCCCCCNCCNCc2ccccc2)cc1`, the IC50 is 750 µM in assay [1]; 20 µM in assay [2]; 40 µM in assay [4]; 130 µM in assay [3]; 100 µM in assay [5].
The matching figures for `NCCCNCCCCCCCCNCCCN`: 35 µM, 50 µM, 3.8 µM, 4.9 µM and 7.8 µM.
Take `CCNCCCNCCCCCCCCNCCCNCC`: the IC50 worked out at 150 µM in assay [1]; 200 µM in assay [2]; 3.9 µM in assay [4]; 15 µM in assay [3]; 19.5 µM in assay [5].
Turning to `CNCC(C)CNCCCCCCCNCC(C)CNC` (configuration not stated), the IC50 is above 500 µM in assay [2], 4.5 µM in assay [4], 12.8 µM in assay [3] and 20 µM in assay [5].
As for `CCNCCCNCCCCCCCNCCCNCC`, the IC50 in assay [1] amounted to 200 µM; in assay [2], 100 µM; in assay [4], 4 µM; in assay [3] it was 11 µM; in assay [5], 20 µM.
In assay [3], `c1ccc(NCCCNCCCCCCCNCCCNc2ccccc2)cc1` returned an IC50 of 80 µM.
Take `CNCCCNCCCCCCCNCCCNC`: the IC50 came to 150 µM in assay [1]; 500 µM in assay [2]; 3.5 µM in assay [4]; 6 µM in assay [3]; 11 µM in assay [5].
In the case of `C=C(CNC)CNCCCCCCCCNCC(=C)CNC`, the IC50 in assay [2] was found to be 125 µM; in assay [4], 4.5 µM; in assay [3], 19.1 µM; in assay [5], 30 µM.
Consider `NCCCNCCCc1ccc(CCCNCCCN)cc1`, for which the IC50 in assay [1] worked out at 250 µM; in assay [2], 160 µM; in assay [3] it was 5 µM.
On to `NCCCNC(F)(F)CCCN`, for which the IC50 in assay [1] was 7000 µM; in assay [4], 1000 µM; in assay [3], 875 µM; in assay [5] it was 900 µM.
Regarding `NCCCNCCCC(F)(F)NCCCN`, the IC50 in assay [1] is 2500 µM; in assay [3] it was 140 µM.
As to `NCCCNCC(F)(F)CCN`, the IC50 turned out to be 3100 µM in assay [1], 150 µM in assay [2] and 275 µM in assay [3].
Regarding `c1ccc(CNCCCCNCCCCCCCCNCCCCNCc2ccccc2)cc1`, the IC50 was 105 µM in assay [1]; above 500 µM in assay [2]; 3.4 µM in assay [4]; 12 µM in assay [3]; 20 µM in assay [5].
For `c1ccc(CCCNCCCNCCCCCCCNCCCNCCCc2ccccc2)cc1`, in that order: 100 µM, 20 µM, 4.7 µM, 7.5 µM and 12 µM.
Take `c1ccc(CNCCCNCCCCCCCCNCCCNCc2ccccc2)cc1`: the IC50 came out at 300 µM in assay [1]; 15 µM in assay [2]; 4.2 µM in assay [4]; 13 µM in assay [3]; 32 µM in assay [5].
For `NCCCNCCCCCCCCCCNCCCN`, in that order: 170 µM, 10 µM, 4.2 µM, 8 µM and 11 µM.
For the compound `NCCCNCCCCCCCNCCCN`, the IC50 in assay [1] came out at 37 µM; in assay [2], 200 µM; in assay [4], 2.6 µM; in assay [3] it was 3.8 µM; in assay [5] it was 5.4 µM.
With `NCCCCSCCCN`, the IC50 in assay [1] was above 15000 µM; in assay [2] it was 350 µM; in assay [3] it was 1450 µM.
For the compound `NCCCCNCCCN` [SPERMIDINE], the IC50 is 1500 µM in assay [1]; 100 µM in assay [2]; 110 µM in assay [4]; 130 µM in assay [3]; 300 µM in assay [5].
In the case of `NCC(=O)CNCCCCCCCCNCC(=O)CN`, the IC50 stood at 400 µM in assay [1], 10.5 µM in assay [4], 8.2 µM in assay [3] and 18 µM in assay [5].
In turn, `NCCCNCC(F)(F)CN` came in with an IC50 in assay [3] above 10000 µM.
Regarding `CNC(C)CCNCCCCCCCNCCC(C)NC` (configuration not stated), the IC50 in assay [1] was 100 µM; in assay [4], 5 µM; in assay [3], 6.5 µM; in assay [5] it was 15 µM.
Turning to `NCCCNCCCCNCCCN` [SPERMINE], the IC50 amounted to 70 µM in assay [1]; 50 µM in assay [2]; 2.8 µM in assay [4]; 4.3 µM in assay [3]; 6 µM in assay [5].
In the case of `NCCCNCCCC1CCC(CCCNCCCN)CC1` (configuration not stated), the figures for the IC50 in assay [2] and in assay [3] were 90 µM and 7.5 µM, respectively.
In the case of `NCC(O)CNCCCCCCCNCC(O)CN` (configuration not stated), the concentration for half-maximal inhibition (IC50) was determined as 110 µM in assay [1], 4.5 µM in assay [4], 4.9 µM in assay [3] and 23 µM in assay [5].
In the case of `CC(CCN)NCCCCCCCCNC(C)CCN` (configuration not stated), the IC50 amounted to 180 µM in assay [1]; 100 µM in assay [2]; 3.6 µM in assay [4]; 7 µM in assay [3]; 12.6 µM in assay [5].
Regarding `c1ccc(CNCCNCCCCCCCCCCNCCNCc2ccccc2)cc1`, the IC50 was above 8000 µM in assay [1]; 2 µM in assay [2]; 700 µM in assay [4]; 600 µM in assay [3]; 1600 µM in assay [5].
With `NCCCNCCCN` [NORSPERMIDINE], the IC50 in assay [1] amounted to 3000 µM; in assay [2], 100 µM; in assay [4], 140 µM; in assay [3] it was 220 µM; in assay [5] it was 370 µM.
On to `c1ccc(CNCCCNCCCCCCCCCNCCCNCc2ccccc2)cc1`, for which the IC50 in assay [1] came to 200 µM; in assay [2], 10 µM; in assay [4] it was 2.9 µM; in assay [3] it was 31 µM; in assay [5], 24.5 µM.
On to `CC(N)CCNCCCCCCCCNCCC(C)N` (configuration not stated), for which the IC50 in assay [4] was 4.2 µM; in assay [3], 7.5 µM; in assay [5], 12.5 µM.
As to `C/C=C(\CNC)CNCCCCCCCNC/C(=C/C)CNC`, the IC50 in assay [2] is above 500 µM; in assay [4], 5 µM; in assay [3], 12 µM; in assay [5], 34.5 µM.
Regarding `c1ccc(CNCCCNCCCCCCCCCCNCCCNCc2ccccc2)cc1`, the IC50 in assay [1] worked out at 400 µM; in assay [2], 1 µM; in assay [4] it was 3.1 µM; in assay [3] it was 33 µM; in assay [5] it was 26 µM.
For `c1ccc(CNCCNCCCCCCCNCCNCc2ccccc2)cc1`, in that order: 600 µM, 60 µM, 170 µM, 600 µM and 316 µM.
For `c1ccc(CCNCCCNCCCCCCCNCCCNCCc2ccccc2)cc1`, in that order: 85 µM, 20 µM, 2.8 µM, 8 µM and 10.7 µM.
For `c1ccc(CNCCCNCCCCNCCCNCc2ccccc2)cc1`, in that order: 40 µM, 10 µM, 4.9 µM, 10 µM and 17 µM.
For `CNC/C(=C\Cl)CNCCCCCCCNC/C(=C/Cl)CNC`, the IC50 in assay [2] was 125 µM; in assay [4] it was 5 µM; in assay [3], 12 µM; in assay [5], 34.5 µM.
As for `CC(CN)CNCCCCCCCNCC(C)CN` (configuration not stated), the IC50 in assay [2] is above 500 µM; in assay [4], 3 µM; in assay [3] it was 8 µM; in assay [5], 10.5 µM.
The matching figures for `c1ccc(CNCCCNCCCCCNCCCNCc2ccccc2)cc1`: 80 µM, 4.5 µM, 12 µM and 22 µM.
Turning to `NCCCc1ccc(CCCN)cc1`, the IC50 in assay [1] was 3000 µM; in assay [2], 400 µM; in assay [3], 400 µM.

The term IC50 denotes the point on the concentration scale where inhibition reaches its midpoint.
